MT1-MMP act inh – blockers of MT1-MMP proenzyme processing, primary screen, HT1080 RFP-PRO-GFP cells, GFP/RFP fluorescence; 360,000 compounds, 0.061% hits; Matrix metalloproteinase-14 (Homo sapiens), P50281; GFP/RFP ratio change, % at 20 µM; GFP/RFP ratio fluorescence, overnight; percent of plate control window, DMSO zero; AID 651647, 2012;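 active = GFP/RFP ratio change of at least 30% with cell ATP level not reduced by more than half and red fluorescence within 50% of control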
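Compound: 20 µM single dose, 1% DMSO / System: HT1080 RFP-PRO-GFP cells / Controls: DMSO and RFP-L50D-GFP cell wells / Read-out basis: GFP/RFP fluorescence ratio / Schedule: overnight compound exposure at 37 °C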
ADAM17 inh – ADAM17 inhibitors, primary screen, biochemical, QFRET | recombinant ADAM17, EDANS/DABCYL FRET peptide cleavage | 370,000 compounds, 0.83% hits | inhibition, % at 6.95 µM;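 active = inhibition above the mean of compounds lying between control limits plus 3 SD, set per campaign, cut at about 8.5% in these data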;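 note: 0% = DMSO-only wells as the low control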
Target sequence (P78536 215-824 limits assumed): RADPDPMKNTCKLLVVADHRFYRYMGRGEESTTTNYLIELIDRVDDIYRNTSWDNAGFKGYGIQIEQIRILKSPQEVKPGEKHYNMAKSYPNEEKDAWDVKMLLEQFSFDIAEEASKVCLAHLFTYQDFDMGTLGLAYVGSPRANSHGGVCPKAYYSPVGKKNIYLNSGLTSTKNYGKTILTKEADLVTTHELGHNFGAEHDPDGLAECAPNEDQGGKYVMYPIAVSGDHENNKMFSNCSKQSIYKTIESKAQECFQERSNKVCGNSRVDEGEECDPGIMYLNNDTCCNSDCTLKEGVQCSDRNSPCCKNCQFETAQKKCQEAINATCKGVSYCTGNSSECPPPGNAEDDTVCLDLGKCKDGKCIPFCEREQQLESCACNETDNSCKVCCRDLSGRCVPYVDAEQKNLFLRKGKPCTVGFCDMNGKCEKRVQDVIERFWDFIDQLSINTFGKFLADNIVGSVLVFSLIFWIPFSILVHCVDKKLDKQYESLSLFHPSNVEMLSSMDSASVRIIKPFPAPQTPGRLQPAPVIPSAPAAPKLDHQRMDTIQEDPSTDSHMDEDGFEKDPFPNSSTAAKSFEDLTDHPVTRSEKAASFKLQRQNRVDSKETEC
ADAM10 inh – human ADAM10 inhibitors, primary screen, biochemical, QFRET, HTS; 370,000 compounds, 0.62% hits; Disintegrin and metalloproteinase domain-containing protein 10 (Homo sapiens), O14672; inhibition, % at 7 µM; AID 720582, 2013; recombinant ADAM10, EDANS/DABCYL FRET peptide cleavage, 3 h;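 active = inhibition above a per-campaign cutoff equal to the mean of compounds falling between control-based bounds plus 3 SD, cut at about 20% in these data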;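 note: 0% = DMSO wells while the 100% control is not disclosed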
MPTP inh – mitochondrial permeability transition pore inhibitors, primary screen, biochemical, isolated mouse mitochondria, absorbance | Ca2+ swelling absorbance, 30 min | inhibition, % at 10 µM | 360,000 compounds, 1.4% hits;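 active = inhibition of 50% or more, scaled per plate between neutral and stimulator controls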;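 note: 0% = DMSO wells given calcium and 100% = 1 mM EGTA wells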
SKN-1 block – suppressors of acrylamide-induced Pgst-4::GFP reporter in worms, primary screen, SKN-1 inhibitor project, whole organism, uHTS, GFP/RFP fluorescence ratio, strain VP596; C. elegans VP596 Pgst-4::GFP/RFP ratio, 24 h; inhibition, % at 21.8 µM; 360,000 compounds, 0.49% hits;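 active = interference check ratio from 0.5 to 1.5 plus GFP to RFP signal ratio inhibition reaching or exceeding a fixed threshold, cut at about 30% in these data, passing the limit was not always enough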
GRIN3A LBD mod – binders of NR3A ligand-binding domain, primary screen, biophysical, differential scanning fluorimetry, uHTS. NR3A LBD differential scanning fluorimetry, Tm shift; 0% = protein alone, 100% = glycine-bound protein. Glutamate receptor ionotropic, NMDA 3A (GRIN3A) ligand-binding domain. Tm shift relative to glycine control, % at 25 µM. AID 1259313, 2017. 340,000 compounds, 2.5% hits;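 active = melting temperature shift of at least 10% of the positive control shift, at one fixed dose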
Rh123 counter – fluorescence retest of MPTP screen hits in isolated mitochondria, single concentration. inhibition, % at 10 µM. membrane potential, Rhodamine 123 fluorescence. 5,000 compounds, 78% hits. shares compounds with MPTP inh; in the data active = inhibition above about 22%;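 note: 0% = DMSO vehicle and 100% = positive control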
MPTP abs DR – mitochondrial permeability transition pore inhibitors, dose response, biochemical, absorbance, uHTS hits; shares compounds with MPTP inh; isolated mitochondria swelling; IC50, µM; 780 compounds, 58% hits; in the data active = IC50 below about 20 µM
MPTP counter DR – fluorescent counter-screen in isolated mitochondria, dose response, counter-screen for MPTP inhibitor project, biochemical, fluorescence, uHTS hits; AID 651564, 2012; IC50, µM; shares compounds with MPTP inh; isolated mitochondria counterscreen, fluorescence read-out; 780 compounds, 49% hits; in the data active = IC50 below about 80 µM
The depositor's hits bear a star. The list is not random: actives were taken first. Their share in the collection is about 4.7%.

Screening COc1ccccc1NS(=O)(=O)c1ccc(O)c(C(=O)OCC(=O)c2ccc(Cl)cc2Cl)c1 returned MT1-MMP act inh 4, ADAM17 inh -7, ADAM10 inh -8, MPTP inh -2, SKN-1 block 2 and GRIN3A LBD mod 0.
Screening CCOC(=O)C1=C(C)NC(=O)NC1c1cccs1 (configuration not stated) returned MT1-MMP act inh -3, ADAM17 inh -3, ADAM10 inh 5, MPTP inh 0, SKN-1 block 2 and GRIN3A LBD mod 0.
`COCCOc1ccc(C(F)(F)F)cc1NC(=O)c1ccc(C)cc1` gave MT1-MMP act inh 1, ADAM17 inh 2, ADAM10 inh 6, MPTP inh 58*, SKN-1 block 5, GRIN3A LBD mod 5, Rh123 counter -6, MPTP abs DR 15* and MPTP counter DR >80.
Cc1cc(C)c(S(=O)(=O)NCc2cccs2)cc1C was read as MT1-MMP act inh -3, ADAM17 inh -6, ADAM10 inh 4, MPTP inh 1, SKN-1 block -9 and GRIN3A LBD mod -1.
CCOc1cccc2sc(N(CCN(C)C)C(=O)c3cc4ccccc4cc3OC)nc12 was read as MT1-MMP act inh -3, ADAM17 inh -3, ADAM10 inh 2, MPTP inh 0, SKN-1 block -7 and GRIN3A LBD mod 0.
For CC1CC(C)CN(C(=O)COC(=O)c2cc3ccccc3oc2=O)C1 (configuration not stated) the results were MT1-MMP act inh 4, ADAM17 inh -21, ADAM10 inh -121, MPTP inh 0, SKN-1 block 3 and GRIN3A LBD mod 4.
`Cc1ccc2c(c1)nnn2C1CCN(S(=O)(=O)c2ccc(C(=O)N3CC(C)CC(C)C3)cc2)CC1` (configuration not stated) gave MT1-MMP act inh -6, ADAM17 inh 2, ADAM10 inh 1, MPTP inh 56*, SKN-1 block 7, GRIN3A LBD mod -1 and Rh123 counter 40*.
Screening CC(=O)Nc1ccc(S(=O)(=O)Nc2cccc(-c3nc4cc(C)ccc4o3)c2)cc1 returned MT1-MMP act inh -2, ADAM17 inh -1, ADAM10 inh 6, MPTP inh 96*, SKN-1 block -3, GRIN3A LBD mod 16* and Rh123 counter 74*.
Cc1cccc(N=C2NC(=O)S/C2=C\c2ccco2)c1 was read as MT1-MMP act inh -9, ADAM17 inh -1, ADAM10 inh -2, MPTP inh 71*, SKN-1 block 2, GRIN3A LBD mod -7 and Rh123 counter 54*.
Cc1ccc(Nc2nc(NCc3ccco3)c3ccccc3n2)cc1 was read as MT1-MMP act inh -3, ADAM17 inh -6, ADAM10 inh -35, MPTP inh 93*, SKN-1 block 3, GRIN3A LBD mod 1 and Rh123 counter 89*.
For CCC(C)c1ccccc1NC(=O)c1cc2cccc([N+](=O)[O-])c2[nH]1 (configuration not stated) the results were MT1-MMP act inh -3, ADAM17 inh 0, ADAM10 inh 5, MPTP inh 61*, SKN-1 block 1, GRIN3A LBD mod -2 and Rh123 counter 66*.
For Cc1[nH]nc(Nc2ccc(Br)cc2)c1[N+](=O)[O-] the results were MT1-MMP act inh 1, ADAM17 inh -1, ADAM10 inh 8, MPTP inh 57*, SKN-1 block 17, GRIN3A LBD mod -2 and Rh123 counter 72*.
`COc1ccccc1N1CCN(C(=O)C(Sc2ccccc2)c2ccccc2)CC1` (configuration not stated) gave MT1-MMP act inh -15, ADAM17 inh 6, ADAM10 inh 7, MPTP inh -3, SKN-1 block 12 and GRIN3A LBD mod 0.
`O=C(N/N=C\c1cc(Br)ccc1O)c1ccc(S(=O)(=O)N2CCCCC2)cc1` gave MT1-MMP act inh 0, ADAM17 inh -3, ADAM10 inh -9, MPTP inh 66*, SKN-1 block 1, GRIN3A LBD mod 8 and Rh123 counter 53*.
COc1ccc(C(C#N)=C2C=C(Cl)C(=NO)C=C2Cl)cc1 was read as MT1-MMP act inh -8, ADAM17 inh 5, ADAM10 inh -2, MPTP inh 13 and SKN-1 block 2.
For COc1ccc(CN2CCC(CNC(=O)Nc3ccccc3)CC2)cc1 the results were ADAM17 inh 1 and ADAM10 inh 2.
CCCCn1c(=N)n(CC(O)COc2ccccc2)c2ccccc21 (configuration not stated) was read as MT1-MMP act inh -2, ADAM17 inh -6, ADAM10 inh -7, MPTP inh 76*, SKN-1 block 2, GRIN3A LBD mod 0, Rh123 counter 3, MPTP abs DR 13* and MPTP counter DR 36*.
Screening O=C(Nc1ccc(N2CCCC2)c(Cl)c1)c1ccc([N+](=O)[O-])cc1 returned MT1-MMP act inh 7, ADAM17 inh 2, ADAM10 inh 10, MPTP inh 76*, SKN-1 block -2, GRIN3A LBD mod 1 and Rh123 counter 76*.
`CCOc1ccc(NC(=O)c2c(NC(=O)CN3CCCC3)sc3c2CCC3)cc1` gave MT1-MMP act inh 0, ADAM17 inh 0, ADAM10 inh 3, MPTP inh 1, SKN-1 block 9 and GRIN3A LBD mod 2.
Screening COc1ccc(-c2nn(-c3ccccc3)cc2/C=N/N=C(N)N)cc1OC returned MT1-MMP act inh -16, ADAM17 inh -1, ADAM10 inh 2, MPTP inh 89*, SKN-1 block -6, GRIN3A LBD mod -1 and Rh123 counter -31.

Compound activity as filed in PubChem BioAssay.
